Screens: PubChem BioAssay, The Scripps Research Institute Molecular Screening Center
An excerpt weighted towards active compounds, which were near 2.7% of everything screened.
OX1R antag-1: antagonists of human orexin 1 receptor (OX1R). Orexin/Hypocretin receptor type 1 (Homo sapiens), O43613. OX1R-expressing cells, FRET antagonist read-out. inhibition, % at 6.6 µM. hit rate 1.8% among 330,000; in the data active means inhibition mostly above about 38%, no sharp cut-off; inactive means mostly below about 40%;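 further: 0% = agonist challenge alone and 100% = reference antagonist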
Target sequence (O43613 whole entry, looked up): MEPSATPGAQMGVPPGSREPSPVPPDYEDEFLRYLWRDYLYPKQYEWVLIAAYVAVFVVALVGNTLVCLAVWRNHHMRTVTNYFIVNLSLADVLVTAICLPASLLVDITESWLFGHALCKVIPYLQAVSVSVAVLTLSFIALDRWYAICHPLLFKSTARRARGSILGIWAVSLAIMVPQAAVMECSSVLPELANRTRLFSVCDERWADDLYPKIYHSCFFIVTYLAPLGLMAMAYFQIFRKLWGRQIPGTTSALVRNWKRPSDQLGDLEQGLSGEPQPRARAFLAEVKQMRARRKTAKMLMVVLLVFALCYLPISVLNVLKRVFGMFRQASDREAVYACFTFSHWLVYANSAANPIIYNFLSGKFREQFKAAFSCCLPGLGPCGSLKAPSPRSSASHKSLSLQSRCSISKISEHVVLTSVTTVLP
V1aR counter: agonists of human V1a receptor, primary screen, counter-screen for OXTR agonist project, fluorescence, CHO-V1R cells | Vasopressin V1a receptor (Homo sapiens), P37288 | Fluo-8 calcium fluorescence, agonist mode; 0% DMSO, 100% 3 nM vasopressin | activation, % at 3 µM | hit rate 0.25% among 320,000;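 active means activation above the mean activation of all tested compounds plus 3 SD, per screening run, cut at about 20% in these data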;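 further: signal is peak over basal fluorescence ratio across a 100 second FLIPR read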
CHO parental Ca: ATP-evoked calcium signal inhibitors, parental CHO, primary screen, counter-screen for OX1R antagonist project, cell-based, fluorescence, Fluo-8 calcium dye; inhibition, % at 5.6 µM; hit rate 0.63% among 330,000; parental CHO-K1, ATP-induced calcium, Fluo-8 fluorescence;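 active means inhibition above that plate's mean sample inhibition plus 3 SD, cut at about 26% in these data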;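 further: 0% = ATP-challenged DMSO wells and 100% = DMSO wells without ATP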
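Material: parental CHO cells / Compound: single nominal dose of 5.6 µM per compound / Signal: Fluo-8 fluorescence / Replicates: singlicate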
OXTR potentiate: human OXTR potentiators, primary screen, fluorescence, CHO-OTR cells, Fluo-8 calcium | Oxytocin receptor (Homo sapiens), P30559 | Fluo-8 calcium fluorescence, potentiator mode; 0% = oxytocin EC15, 100% = EC100 | activation, % at 3 µM | hit rate 0.061% among 320,000 | AID 2445, 2010;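 active means activation above that plate's cutoff, the mean activation of tested compounds plus 3 SD, cut at about 6.6% in these data, passing the limit was not always enough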;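 further: 100% uses oxytocin at 75 nM as the full agonist control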
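System: human OTR in CHO cells / Also added: sub-maximal oxytocin, roughly EC15 / Control set: EC15 oxytocin low, 75 nM oxytocin high / Schedule: 6 min compound pre-incubation at room temperature, 100 s kinetic read / Compound: single-point 3.0 µM / Replication: singlicate / Technique: Fluo-8 calcium dye fluorescence / Read-out basis: % activation of max/min ratio relative to oxytocin controls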
OXTR agonist: human OXTR agonists, primary screen, fluorescence, CHO-OTR cells, Fluo-8 calcium; Fluo-8 calcium fluorescence; normalized: DMSO 0%, oxytocin 100%; activation, % at 3 µM; hit rate 0.32% among 320,000;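 active means activation above the mean of all tested compounds plus 3 SD, cutoff set per screening run, cut at about 20% in these data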;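 further: peak over basal fluorescence ratio from a 100 s FLIPR kinetic read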
OX1R antag-2: OX1R (HCRTR1) antagonists, primary screen, fluorescence, CHO/OX1R cells, Fluo-8 calcium, orexin A; AID 434989, 2010; hit rate 0.43% among 330,000; Orexin/Hypocretin receptor type 1 (Homo sapiens), O43613; Fluo-8 calcium fluorescence; inhibition, % at 5 µM;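 active means inhibition above its plate's threshold, mean inhibition of all tested compounds on the plate plus 3 SD, cut at about 37% in these data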;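 further: 0% = orexin A challenge wells and 100% = SB-334867-A antagonist wells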
OXTR ag confirm: human OXTR agonists, confirmation, fluorescence, CHO-OTR cells, triplicate; shares compounds with OXTR agonist; Fluo-8 calcium fluorescence, agonist; activation, % at 3 µM; hit rate 20% among 390;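 active means mean activation above about 20% derived from the earlier single-dose screen, limit read from the data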;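 further: peak over minimum fluorescence ratio per well during a 100 second FLIPR read; 0% = DMSO alone and 100% = oxytocin high control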
V1aR counter 3x: V1a receptor agonists, calcium signal, counter-screen for OXTR agonist project, triplicate, fluorescence, CHO-V1R cells. shares compounds with OXTR agonist. Fluo-8 calcium fluorescence. activation, % at 3 µM. hit rate 10% among 390. AID 434991, 2010;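 active means mean activation over triplicate exceeds the hit threshold set in the earlier primary screen, cut at about 20% in these data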;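 further: peak over basal fluorescence ratio within a 100 second read; 0% = DMSO alone and 100% = 3 nM vasopressin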
Starred values were filed as active, the others as inactive; · = no result shown; ! = a repeat was not active.

SMILES | OX1R antag-1 | V1aR counter | CHO parental Ca | OXTR potentiate | OXTR agonist | OX1R antag-2 | OXTR ag confirm | V1aR counter 3x
CCCCCCCCCCOC(=O)Cn1c(COc2cccc(C)c2)[n+](C)c2ccccc21 | 17 | 13 | 65* | -18 | 45* | 75* | 34* | 23*
CCCc1ccc(Oc2c(-c3ccc(O)c(C)c3O)n[nH]c2C)cc1 | 3 | 16 | 29* | -6 | 20* | 23 | 22* | 13
CCN(CC)S(=O)(=O)c1cccc(NC(=O)c2ccc(Sc3nncn3C)c([N+](=O)[O-])c2)c1 | -4 | 0 | -3 | -1 | 1 | -25 | · | ·
S=C(NCc1ccncc1)Nc1cccc(Cl)c1 | 5 | 5 | -9 | -4 | 3 | -3 | · | ·
C=CC[C@H](CC(=O)N[C@H](CO)Cc1ccccc1)C(=O)N[C@H](COC(=O)[C@H](CC=C)CC(=O)OC(C)(C)C)Cc1c[nH]c2ccccc12 | 5 | 1 | -26 | -8 | 1 | -20 | · | ·
CC1=C(C(=O)OCc2ccccc2)C(c2cccc([N+](=O)[O-])c2)NC(=O)N1 (configuration not stated) | 17 | 0 | -22 | -7 | -1 | -36 | · | ·
Cn1ncc(Br)c1C(=O)N/N=C/c1cccc(OC2CSC2)c1 | 25 | 3 | -13 | 0 | 1 | -18 | · | ·
CCCCCC[N+](C)(C)CCSSCC[N+](C)(C)CCCCCC | 1 | 0 | -9 | 1 | 1 | -17 | · | ·
CCOC(=O)c1cnc2cc(-c3ccc(C(C)(C)C)cc3)nn2c1N | 14 | 0 | -3 | -5 | 0 | -13 | · | ·
Cc1cc(OCCOCCNCc2ccccc2)ccc1C(C)C | -4 | 11 | -8 | -15 | 22* | -27 | 3 | 1
c1ccc2c(c1)OCCOCCOCCOCCOCCOc1ccccc1OCCOCCOCCO2 | 32 | 13 | -14 | -11 | 21* | -19 | 10 | 12
CC(C)c1c(C(=O)N/N=C/c2cccs2)nnn1-c1nonc1N | 6 | 14 | -10 | -8 | 20* | -30 | 8 | 10
COc1ccc(C(CCN2CCCC(C)C2)c2c(OC)cc(OC)c3c(-c4ccccc4)cc(=O)oc23)cc1 (configuration not stated) | 16 | 16 | 3 | -12 | 22* | 11 | 2 | 3
OC(CNCC1CCCO1)Cn1c2ccc(Cl)cc2c2cc(Cl)ccc21 (configuration not stated) | 8 | 3 | 15 | -16 | 33* | 26 | 14 | 5
Cc1cc(C)c(C(=O)OCC(=O)Nc2cccc(S(=O)(=O)N3CCCCC3)c2)c(C)c1 | 7 | 1 | -9 | -1 | 0 | -10 | · | ·
CSc1ccc(S(=O)(=O)NCC(=O)OCC(=O)N(C)C2CCCCC2)cc1[N+](=O)[O-] | 39 | 4 | -19 | -12 | 0 | -27 | · | ·
Fc1ccc([C@@H]2CCNC[C@H]2COc2ccc3c(c2)OCO3)cc1 | 9 | 13 | -5 | -10 | 23*! | 14 | 11 | 7
CC(=O)c1ccc(NC(=O)CN2CCCCCC2)cc1 | 5 | 1 | 1 | -7 | 21* | -5 | 1 | 0
NS(=O)(=O)c1ccc(CCNCc2ccccc2OCc2ccc(Cl)cc2)cc1 | 8 | 17 | 4 | -25 | 28* | -4 | 18 | 7
Cc1ccc(NC(=O)CN2C(=O)NC(C)(c3ccc(Cl)cc3)C2=O)cc1 (configuration not stated) | 8 | 16 | 4 | -10 | 22* | -9 | 10 | 10
Cc1csc(NC(=O)c2cc([N+](=O)[O-])cc([N+](=O)[O-])c2)n1 | 64* | 1 | 3 | 5 | 1 | -22 | · | ·
Brc1ccc2[nH]c3c(N4CCc5ccccc5C4)ncnc3c2c1 | 13 | 10 | 47* | -21 | 24* | 44* | 7 | 8
O=C(Nc1ccccc1C(=O)N1CCCCC1)c1ccccc1C(F)(F)F | 26 | 0 | -7 | -4 | -1 | -5 | · | ·
Cc1ccc(-c2cc(N)n(Cc3ccc(Cl)cc3)n2)cc1 | 26 | 2 | -12 | -17 | 3 | -11 | · | ·
Cc1ccc(-c2cc(NC(=O)c3ccccc3)on2)cc1 | 13 | 10 | -13 | -18 | 20* | -17 | 7 | 5
SMILES | OX1R antag-1 | V1aR counter | CHO parental Ca | OXTR potentiate | OXTR agonist | OX1R antag-2 | OXTR ag confirm | V1aR counter 3x
Cc1ccc(CN(CC(=O)NCCc2ccccc2)C(=O)c2csnn2)cc1 | 10 | 0 | -17 | -10 | 0 | -40 | · | ·
CN(C)Cc1c(O)ccc2ccccc12 | 13 | 0 | -1 | -2 | 2 | 7 | · | ·
Cc1cccc(CCN2C(Nc3ccccc3)=NC[C@@H]2CC(C)C)c1 | 27 | 16 | 31 | -19 | 21* | 49* | 16 | 21*
Cn1c(N)c(S(=O)(=O)c2ccc(Br)cc2)c2nc3ccccc3nc21 | 4 | 2 | -5 | -21 | 8 | -9 | · | ·
O=C(O)c1ccc(N/N=C/c2cn(Cc3ccc(F)cc3)c3ccccc23)cc1 | 11 | 20 | 2 | -17 | 21* | 0 | 10 | 7
Cc1cc(C)c(C(=O)NNC(=O)c2cccnc2)c(C)c1 | 17 | 0 | 0 | -3 | 4 | -6 | · | ·
Oc1ccccc1CNc1cnc2ccccc2c1 | 19 | 13 | 10 | -14 | 22* | 35 | 13 | 13
O=C(Cn1cnc2cc([N+](=O)[O-])ccc2c1=O)N(Cc1ccccc1)C1CCS(=O)(=O)C1 (configuration not stated) | 49 | 0 | -16 | -11 | 0 | -22 | · | ·
O=C(NCc1ccc(OC(F)(F)F)cc1)c1cccc2c1C(=O)c1ccc(N3CCC(Cc4ccccc4)CC3)cc1S2(=O)=O | 3 | 6 | -6 | -2 | 23* | -16 | 22* | 27*
CCOc1ccc(OCC)c(Nc2cc(C)nc3nc(C)nn23)c1 | 23 | -1 | -7 | 1 | -2 | -6 | · | ·
CC1Cc2ccccc2N1C(=O)CN(C)CC(=O)Nc1ccc(F)cc1 (configuration not stated) | 5 | 1 | -26 | 4 | -1 | -11 | · | ·
